Measurements taken from ChEMBL document CHEMBL1156707, “Insulin-releasing activity of a series of phenylalanine derivatives” (Eur J Med Chem, 2008).

Columns and labels:
[1] = Increase in insulin releasing activity in Syrian golden hamster HIT-T15 cells at 10 uM after 1 hr relative to control; assay type: functional, Mesocricetus auratus
Summary of the method: (§1)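 Pre-incubated 1 h, then 1 h with compound at a range of concentrations in DMSO, 37 °C; solvent-matched control. Insulin in medium measured by radioimmunoassay. Mean ± sd, n = 3; EC50 is concentration giving 50% increase in insulin release.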

[2] = Increase in insulin releasing activity in Syrian golden hamster HIT-T15 cells at 100 uM after 1 hr relative to control; assay type: functional, Mesocricetus auratus; summary of the method: as §1
[3] = Increase in insulin releasing activity in Syrian golden hamster HIT-T15 cells at 1 uM after 1 hr relative to control; assay type: functional, Mesocricetus auratus; summary of the method: as §1
[4] = tested on: Rattus norvegicus; assay: Decrease in plasma glucose level in Sprague-Dawley rat at 3 mg/kg, po after 180 mins relative to control; assay type: functional; design: scale not given: the % may be the effect or the level left
Summary of the method: (§2)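 Normal SD rats (180–220 g), fasted overnight, 8–10 per group. Single oral dose 3 mg/kg in 0.5% CMC-Na vehicle, then oral glucose 2.5 g/kg immediately after. Caudal-vein blood drawn before dosing and at 15, 30, 60, 120, 180 min. Serum glucose measured by glucose oxidase method. Reported as % decrease versus vehicle control group.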

[5] = tested on: Rattus norvegicus; assay: Decrease in plasma glucose level in Sprague-Dawley rat at 3 mg/kg, po after 60 mins relative to control; assay type: functional; design: scale not given: the % may be the effect or the level left; summary of the method: as §2
[6] = tested on: Rattus norvegicus; assay: Decrease in plasma glucose level in Sprague-Dawley rat at 3 mg/kg, po after 30 mins relative to control; assay type: functional; design: scale not given: the % may be the effect or the level left; summary of the method: as §2
[7] = tested on: Rattus norvegicus; assay: Decrease in plasma glucose level in Sprague-Dawley rat at 3 mg/kg, po after 15 mins relative to control; assay type: functional; design: scale not given: the % may be the effect or the level left; summary of the method: as §2
[8] = Increase in insulin releasing activity in Syrian golden hamster HIT-T15 cells after 1 hr; assay type: functional, cell-based, Mesocricetus auratus; summary of the method: as §1
[9] = tested on: Rattus norvegicus; assay: Decrease in plasma glucose level in Sprague-Dawley rat at 3 mg/kg, po after 120 mins relative to control; assay type: functional; design: scale not given: the % may be the effect or the level left; summary of the method: as §2
[10] = tested on: 3T3-L1; assay: Effect on insulin sensitizing activity in mouse 3T3-L1 cells assessed as increase in triglyceride accumulation at 10 uM after 7 days; assay type: functional
Summary of the method: (§3)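 3T3-L1 preadipocytes in DMEM/10% FBS, grown to 2 days postconfluence. Differentiation induced with insulin, 0.5 mM IBMX and dexamethasone. Compound (1 or 10 mmol/L, DMSO diluted 1000-fold) present during first 4 days of differentiation; 0.1% DMSO negative control. Day 7: oil red O staining, dye extracted with isopropanol, OD 510 nm. Three or four independent experiments.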

[11] = tested on: 3T3-L1; assay: Effect on insulin sensitizing activity in mouse 3T3-L1 cells assessed as increase in triglyceride accumulation at 1 uM after 7 days; assay type: functional; summary of the method: as §3

With `CC(C)[C@H]1CC[C@H](C(=O)N[C@@H](Cc2ccc(OCCn3ccc4ccccc43)cc2)C(=O)O)CC1` the Activity [1] was 74.9%, the Activity [2] was 146.6% and the Activity [3] was 35.7%.

`Cc1oc(-c2ccccc2)nc1CCOc1ccc(C[C@@H](NC(=O)[C@H]2CC[C@H](C(C)C)CC2)C(=O)O)cc1` showed an Activity [4] of 11.4%, an Activity [5] of 33.7% and an Activity [6] of 36.4%. It also gave an Activity [1] of 200.9%, an Activity [2] of 487.4% and an Activity [7] of 21.2%. For the same compound, the EC50 [8] was 120 nM, the Activity [3] was 105.2% and the Activity [9] was 17.3%.

`CC(C)[C@H]1CC[C@H](C(=O)N[C@@H](Cc2ccc(OCc3ccc(C(F)(F)F)cc3)cc2)C(=O)O)CC1` gave an Activity [1] of 76.7%, an Activity [2] of 156.9% and an Activity [3] of 47.9%.

Compound `CC(C)[C@H]1CC[C@H](C(=O)N[C@@H](Cc2ccc(O)cc2)C(=O)O)CC1` has an Activity [1] of 35.4%, an Activity [2] of 64.8% and an Activity [3] of 17.5%.

With `Cc1oc(-c2ccccc2)nc1CCOc1ccc(C[C@H](NC(=O)[C@H]2CC[C@H](C(C)C)CC2)C(=O)O)cc1` the Activity [4] was 2.07%, the Activity [5] was 4.47% and the Activity [6] was 8.51%. The Activity [1] was 131.2%, the Activity [2] was 329.2% and the Activity [10] was 46.01%. It also gave an Activity [7] of 4.73%, an EC50 [8] of 540 nM and an Activity [11] of 38.14%. It also gave an Activity [3] of 68.5% and an Activity [9] of 11.3%.

For `CC(C)[C@H]1CC[C@H](C(=O)N[C@@H](Cc2ccc(OCCN(C)c3nc4ccccc4o3)cc2)C(=O)O)CC1`, the Activity [1] was 72.8%, the Activity [2] was 126.9% and the Activity [3] was 35.5%.

In the case of `CC(C)[C@H]1CC[C@H](C(=O)N[C@@H](Cc2ccc(OCc3ccccc3)cc2)C(=O)O)CC1`, the Activity [1] is reported as 147.5%, the Activity [2] is reported as 225.9% and the EC50 [8] is reported as 1050 nM. For the same compound, the Activity [3] was 53.1%.

With `CCCCOc1ccc(C[C@H](NC(=O)[C@H]2CC[C@H](C(C)C)CC2)C(=O)O)cc1` the Activity [1] was 136.7%, the Activity [2] was 326.2% and the EC50 [8] was 550 nM. For the same compound, the Activity [3] was 73.4%.

Compound `CC(C)[C@H]1CC[C@H](C(=O)N[C@H](Cc2ccc(OCCN(C)c3nc4ccccc4o3)cc2)C(=O)O)CC1` has an Activity [1] of 81.7%, an Activity [2] of 145.1% and an Activity [3] of 24.8%.

`CC(C)[C@H]1CC[C@H](C(=O)N[C@H](Cc2ccc(OCc3ccc(C(F)(F)F)cc3)cc2)C(=O)O)CC1` showed an Activity [1] of 85.6%, an Activity [2] of 152.1% and an Activity [3] of 29.8%.

In the case of `CCCCOc1ccc(C[C@@H](NC(=O)[C@H]2CC[C@H](C(C)C)CC2)C(=O)O)cc1`, the Activity [1] is reported as 107.1%, the Activity [2] is reported as 261.6% and the EC50 [8] is reported as 650 nM. The Activity [3] was 58.9%.

Work on `CCOc1ccc(C[C@@H](NC(=O)[C@H]2CC[C@H](C(C)C)CC2)C(=O)O)cc1` yielded an Activity [1] of 107.3%, an Activity [2] of 183.8% and an EC50 [8] of 260 nM. The Activity [3] was 76.2%.

`CC(C)[C@H]1CC[C@H](C(=O)N[C@@H](Cc2ccc(OCCN(C)c3ccccn3)cc2)C(=O)O)CC1` showed an Activity [1] of 41.5%, an Activity [2] of 83.7% and an Activity [3] of 26%.

For `CC(C)[C@H]1CC[C@H](C(=O)N[C@H](Cc2ccc(OCCN(C)c3ccccn3)cc2)C(=O)O)CC1`, the Activity [1] was 36.2%, the Activity [2] was 59.4% and the Activity [3] was 24.4%.

With `CC(C)[C@H]1CC[C@H](C(=O)N[C@H](Cc2ccc(O)cc2)C(=O)O)CC1` the Activity [1] was 69.6%, the Activity [2] was 122.2% and the Activity [3] was 34.2%.

`CC(C)[C@H]1CC[C@H](C(=O)N[C@H](Cc2ccc(OCCn3ccc4ccccc43)cc2)C(=O)O)CC1` showed an Activity [1] of 58.8%, an Activity [2] of 112% and an Activity [3] of 37.8%.

`CCOc1ccc(C[C@H](NC(=O)[C@H]2CC[C@H](C(C)C)CC2)C(=O)O)cc1` showed an Activity [1] of 99.9%, an Activity [2] of 151.3% and an EC50 [8] of 960 nM. The Activity [3] was 55.8%.

With `CC(C)[C@H]1CC[C@H](C(=O)N[C@H](Cc2ccc(OCc3ccccc3)cc2)C(=O)O)CC1` the Activity [1] was 94.4%, the Activity [2] was 171.1% and the EC50 [8] was 2820 nM. The Activity [3] was 38.9%.

Work on `CC(C)[C@H]1CC[C@H](C(=O)N[C@@H](Cc2ccccc2)C(=O)O)CC1` [(S)-NATEGLINIDE] yielded an Activity [1] of 35.3%, an Activity [2] of 61.1% and an Activity [3] of 26.4%.

`O=C(O)[C@H](CC(=O)N1C[C@H]2CCCC[C@H]2C1)Cc1ccccc1` [MITIGLINIDE] showed an Activity [4] of 70.3%, an Activity [5] of 61.7% and an Activity [6] of 36.2%. The Activity [1] was 66%, the Activity [2] was 120% and the Activity [7] was 16.5%. It also gave an EC50 [8] of 708 nM, an Activity [3] of 52.5% and an Activity [9] of 87.3%.

Work on `CC(C)[C@H]1CC[C@H](C(=O)N[C@H](Cc2ccccc2)C(=O)O)CC1` [NATEGLINIDE] yielded an Activity [1] of 66.8%, an Activity [2] of 124.3% and an EC50 [8] of 7590 nM. The Activity [3] was 36.3%.

`CN(CCOc1ccc(CC2SC(=O)NC2=O)cc1)c1ccccn1` (configuration not stated) [ROSIGLITAZONE] gave an Activity [10] of 35.87% and an Activity [11] of 38.8%.
